From ChEMBL document CHEMBL2390926, “Identification of novel FLT3 kinase inhibitors” (Eur J Med Chem, 2013)
Active and inactive are the calls of the source. No cut-off for these calls is given here.

Tests used:
[1] = biological target: T1, Receptor-type tyrosine-protein kinase FLT3 (Mus musculus) (UniProt Q00342); assay: Inhibition of FLT3 phosphorylation in mouse Ba/F3 cells transfected with FLT3-ITD at 50 nM after 90 mins by Western blot analysis; type: cell-based; conditions: BaF3
T1 sequence (whole entry): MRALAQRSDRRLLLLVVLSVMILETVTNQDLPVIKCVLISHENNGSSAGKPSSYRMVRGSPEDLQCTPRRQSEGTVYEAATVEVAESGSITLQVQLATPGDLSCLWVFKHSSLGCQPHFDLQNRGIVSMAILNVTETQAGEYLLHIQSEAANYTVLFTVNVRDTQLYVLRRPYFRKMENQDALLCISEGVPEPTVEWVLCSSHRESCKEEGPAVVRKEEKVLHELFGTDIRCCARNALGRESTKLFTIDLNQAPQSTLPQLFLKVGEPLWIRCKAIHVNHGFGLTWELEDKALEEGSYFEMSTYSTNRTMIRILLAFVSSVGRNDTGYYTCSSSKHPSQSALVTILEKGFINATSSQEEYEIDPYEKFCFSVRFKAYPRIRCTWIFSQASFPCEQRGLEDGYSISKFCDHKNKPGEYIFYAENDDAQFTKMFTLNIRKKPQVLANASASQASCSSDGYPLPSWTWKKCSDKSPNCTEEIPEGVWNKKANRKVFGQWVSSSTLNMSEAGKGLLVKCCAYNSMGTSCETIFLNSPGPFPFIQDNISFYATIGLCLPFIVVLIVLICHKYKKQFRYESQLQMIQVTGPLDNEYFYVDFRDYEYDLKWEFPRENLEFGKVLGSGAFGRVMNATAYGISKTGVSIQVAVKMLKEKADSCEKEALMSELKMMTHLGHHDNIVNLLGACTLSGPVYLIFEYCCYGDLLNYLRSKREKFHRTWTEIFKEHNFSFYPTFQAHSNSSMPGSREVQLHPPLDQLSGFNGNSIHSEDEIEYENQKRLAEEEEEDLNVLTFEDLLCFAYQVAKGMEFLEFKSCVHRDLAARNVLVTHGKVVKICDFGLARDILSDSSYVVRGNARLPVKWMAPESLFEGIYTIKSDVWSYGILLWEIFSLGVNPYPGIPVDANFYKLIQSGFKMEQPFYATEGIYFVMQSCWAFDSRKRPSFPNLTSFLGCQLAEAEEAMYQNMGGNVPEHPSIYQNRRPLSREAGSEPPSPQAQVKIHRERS
In short: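 Ba/F3-FLT3-ITD cells were treated for 90 min with increasing doses. They were lysed in buffer with 1 mM NaVO4 and protease inhibitors, then reduced and run on Bis-Tris 4–12% gels for Western blot. Phospho-FLT3 and phospho-STAT5 were detected, with total FLT3 and STAT5 as loading controls.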

MV4-11 = assay: Cytotoxicity against human MV4-11 cells after 24 hrs by plate reader analysis; type: functional, cell-based; conditions: MV4-11, 24 h
In short: (§1)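 Cells in RPMI 1640 with 10% FBS at 37 °C and 5% CO2 were seeded at 100,000 cells/ml. They were treated for 24 h at 8 concentrations (50–6400 nM), each in triplicate, with DMSO as negative control. Viable cells were measured by ATP-lite luminescence, and EC50 was taken from dose–response curves.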

EOL1 = assay: Cytotoxicity against human EOL-1 cells after 24 hrs by plate reader analysis; type: functional, cell-based; conditions: EOL1, 24 h; in short: as §1
[2] = biological target: Proto-oncogene tyrosine-protein kinase ROS (Homo sapiens) (UniProt P08922); assay: Inhibition of ROS1 (unknown origin) transfected in mouse Ba/F3 cells up to 1 uM; type: cell-based; conditions: BaF3
[3] = biological target: Ephrin type-A receptor 5 (Homo sapiens) (UniProt P54756); assay: Inhibition of EPHA5 (unknown origin) transfected in mouse Ba/F3 cells up to 1 uM; type: cell-based; conditions: BaF3
Sequence of Ephrin type-A receptor 5 (Homo sapiens) (P54756 whole entry): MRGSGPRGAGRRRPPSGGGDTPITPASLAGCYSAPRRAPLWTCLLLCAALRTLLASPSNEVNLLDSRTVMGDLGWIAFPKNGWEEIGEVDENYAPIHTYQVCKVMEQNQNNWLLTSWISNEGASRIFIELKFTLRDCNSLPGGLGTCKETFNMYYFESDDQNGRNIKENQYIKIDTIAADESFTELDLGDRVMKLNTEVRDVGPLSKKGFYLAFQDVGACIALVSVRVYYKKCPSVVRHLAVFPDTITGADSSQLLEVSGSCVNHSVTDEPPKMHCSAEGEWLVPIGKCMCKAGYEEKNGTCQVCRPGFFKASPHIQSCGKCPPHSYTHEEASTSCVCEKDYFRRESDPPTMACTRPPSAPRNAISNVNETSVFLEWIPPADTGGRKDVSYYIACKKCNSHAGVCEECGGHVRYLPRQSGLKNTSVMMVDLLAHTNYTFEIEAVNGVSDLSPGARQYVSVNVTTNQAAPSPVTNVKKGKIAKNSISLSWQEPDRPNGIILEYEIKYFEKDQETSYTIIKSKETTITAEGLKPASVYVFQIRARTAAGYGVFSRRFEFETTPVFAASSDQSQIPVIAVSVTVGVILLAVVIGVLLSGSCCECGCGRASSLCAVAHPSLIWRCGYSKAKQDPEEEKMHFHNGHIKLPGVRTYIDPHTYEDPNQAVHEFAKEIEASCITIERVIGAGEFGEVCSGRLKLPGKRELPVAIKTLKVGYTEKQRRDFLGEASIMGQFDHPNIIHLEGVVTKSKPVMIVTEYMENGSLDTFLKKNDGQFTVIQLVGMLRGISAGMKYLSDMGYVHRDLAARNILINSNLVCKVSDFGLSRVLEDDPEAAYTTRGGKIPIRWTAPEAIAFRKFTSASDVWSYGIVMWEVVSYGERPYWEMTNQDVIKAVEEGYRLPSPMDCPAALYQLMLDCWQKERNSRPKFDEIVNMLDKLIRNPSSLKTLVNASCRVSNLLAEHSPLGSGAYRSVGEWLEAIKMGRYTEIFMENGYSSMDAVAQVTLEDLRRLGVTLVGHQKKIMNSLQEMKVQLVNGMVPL

[4] = biological target: Tyrosine-protein kinase ABL2 (Homo sapiens) (UniProt P42684); assay: Inhibition of ABL2 (unknown origin) transfected in mouse Ba/F3 cells up to 1 uM; type: cell-based; conditions: BaF3
Sequence of Tyrosine-protein kinase ABL2 (Homo sapiens) (P42684 whole entry): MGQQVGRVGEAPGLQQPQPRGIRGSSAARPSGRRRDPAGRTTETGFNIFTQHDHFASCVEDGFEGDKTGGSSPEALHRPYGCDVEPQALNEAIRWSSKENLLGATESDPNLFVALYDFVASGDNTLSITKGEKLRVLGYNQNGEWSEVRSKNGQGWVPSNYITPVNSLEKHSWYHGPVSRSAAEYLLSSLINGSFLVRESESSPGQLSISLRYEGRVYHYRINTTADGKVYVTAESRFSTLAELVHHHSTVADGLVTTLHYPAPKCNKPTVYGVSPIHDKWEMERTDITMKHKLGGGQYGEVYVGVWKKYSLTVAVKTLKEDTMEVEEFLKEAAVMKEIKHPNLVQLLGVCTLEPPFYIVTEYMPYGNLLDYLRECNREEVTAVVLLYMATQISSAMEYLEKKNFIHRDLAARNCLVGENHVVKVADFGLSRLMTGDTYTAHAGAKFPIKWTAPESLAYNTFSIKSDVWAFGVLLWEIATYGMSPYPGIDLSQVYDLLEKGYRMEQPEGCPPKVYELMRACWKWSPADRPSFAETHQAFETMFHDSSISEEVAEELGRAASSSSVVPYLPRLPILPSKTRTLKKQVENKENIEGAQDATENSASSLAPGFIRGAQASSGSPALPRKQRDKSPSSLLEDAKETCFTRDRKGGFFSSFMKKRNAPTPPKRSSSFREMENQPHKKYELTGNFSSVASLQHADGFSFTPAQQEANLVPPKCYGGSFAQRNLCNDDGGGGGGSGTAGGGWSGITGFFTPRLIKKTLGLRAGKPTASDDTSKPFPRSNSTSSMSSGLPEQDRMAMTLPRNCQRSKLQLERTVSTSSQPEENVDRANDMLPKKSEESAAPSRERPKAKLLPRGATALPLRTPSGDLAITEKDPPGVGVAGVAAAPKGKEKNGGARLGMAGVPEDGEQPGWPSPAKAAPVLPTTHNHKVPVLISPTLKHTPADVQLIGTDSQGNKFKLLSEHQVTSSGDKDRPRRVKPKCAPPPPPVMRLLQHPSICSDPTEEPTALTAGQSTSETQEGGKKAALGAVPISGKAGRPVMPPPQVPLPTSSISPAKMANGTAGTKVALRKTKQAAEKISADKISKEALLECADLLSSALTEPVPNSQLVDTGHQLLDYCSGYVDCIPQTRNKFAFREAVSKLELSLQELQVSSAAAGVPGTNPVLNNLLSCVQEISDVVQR

[5] = biological target: T2, Megakaryocyte-associated tyrosine-protein kinase (Homo sapiens) (UniProt P42679); assay: Inhibition of MATK1 (unknown origin) transfected in mouse Ba/F3 cells at 5 uM after 24 hrs; type: cell-based; conditions: BaF3
T2 sequence (whole entry): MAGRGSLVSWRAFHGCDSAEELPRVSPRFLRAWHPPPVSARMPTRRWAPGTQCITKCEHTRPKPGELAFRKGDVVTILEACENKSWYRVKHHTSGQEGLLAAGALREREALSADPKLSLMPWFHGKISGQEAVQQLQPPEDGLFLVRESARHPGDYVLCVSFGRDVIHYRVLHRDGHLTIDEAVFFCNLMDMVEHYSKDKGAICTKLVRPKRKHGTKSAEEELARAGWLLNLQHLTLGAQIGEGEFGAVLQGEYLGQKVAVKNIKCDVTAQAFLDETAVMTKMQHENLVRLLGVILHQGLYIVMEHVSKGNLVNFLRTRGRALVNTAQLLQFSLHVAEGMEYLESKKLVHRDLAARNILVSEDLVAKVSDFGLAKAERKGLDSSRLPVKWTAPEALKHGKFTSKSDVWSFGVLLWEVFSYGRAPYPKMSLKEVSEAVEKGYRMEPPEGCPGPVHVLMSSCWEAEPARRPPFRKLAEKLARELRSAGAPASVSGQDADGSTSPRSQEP

[6] = biological target: Tyrosine-protein kinase receptor UFO (Homo sapiens) (UniProt P30530); assay: Inhibition of AXL (unknown origin) transfected in mouse Ba/F3 cells at 5 uM after 24 hrs; type: cell-based; conditions: BaF3
Sequence of Tyrosine-protein kinase receptor UFO (Homo sapiens) (P30530 whole entry): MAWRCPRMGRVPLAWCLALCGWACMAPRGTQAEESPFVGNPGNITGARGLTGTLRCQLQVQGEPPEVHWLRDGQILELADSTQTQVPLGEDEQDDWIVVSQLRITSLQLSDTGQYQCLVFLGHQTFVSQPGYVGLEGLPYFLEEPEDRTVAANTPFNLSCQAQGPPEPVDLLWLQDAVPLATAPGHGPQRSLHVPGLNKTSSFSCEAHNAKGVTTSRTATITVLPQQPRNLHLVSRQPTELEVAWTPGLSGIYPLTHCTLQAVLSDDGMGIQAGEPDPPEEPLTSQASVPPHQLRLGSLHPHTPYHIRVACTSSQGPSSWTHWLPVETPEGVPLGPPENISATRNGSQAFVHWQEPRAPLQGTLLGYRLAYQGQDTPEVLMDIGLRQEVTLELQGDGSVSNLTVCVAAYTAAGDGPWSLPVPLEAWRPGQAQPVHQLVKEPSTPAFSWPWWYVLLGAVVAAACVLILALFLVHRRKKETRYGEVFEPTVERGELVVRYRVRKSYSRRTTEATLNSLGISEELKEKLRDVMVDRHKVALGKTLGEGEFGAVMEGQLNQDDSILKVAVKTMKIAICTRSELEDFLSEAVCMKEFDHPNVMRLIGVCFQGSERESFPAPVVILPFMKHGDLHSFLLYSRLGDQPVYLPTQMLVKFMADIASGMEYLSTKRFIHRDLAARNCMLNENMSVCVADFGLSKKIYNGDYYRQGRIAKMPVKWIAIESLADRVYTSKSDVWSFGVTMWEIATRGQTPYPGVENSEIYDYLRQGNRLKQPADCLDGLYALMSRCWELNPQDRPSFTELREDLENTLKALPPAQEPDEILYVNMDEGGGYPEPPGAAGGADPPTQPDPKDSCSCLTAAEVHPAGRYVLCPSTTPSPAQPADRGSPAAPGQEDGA
In short: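 Kinase specificity panel: each Ba/F3 line transformed with one of 24 tyrosine kinases depends on that kinase to grow. Cells were given compound at 1 or 5 µM for 24 h, with DMSO as comparator. Percentage growth was read by ATP-lite luminescence and reported as mean ± SEM.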

| SMILES | inhibition [1] | EC50 (MV4-11) [nM] | EC50 (EOL1) [nM] | inhibition [2] | inhibition [3] | inhibition [4] | inhibition [5] | inhibition [6] |
| --- | --- | --- | --- | --- | --- | --- | --- | --- |
| COc1ccc(C(=O)Nc2cc(-c3ccccc3)[nH]n2)cc1 | Active | 142 | 70 | – | – | – | – | – |
| Fc1ccc(-c2n[nH]cc2-c2ccncc2)cc1Cl | – | – | – | inactive | inactive | inactive | inactive | inactive |
| Cc1ccc(-n2cnc3cc(Nc4nnc(C)c5ccccc45)ccc32)cc1 | – | – | – | – | – | – | inactive | inactive |
